Assay results taken from ChEMBL document CHEMBL1123791, “3'-substituted 2',3'-dideoxynucleoside analogues as potential anti-HIV (HTLV-III/LAV) agents” (J Med Chem, 1987).
pEC50, pIC50: −log10 of the molar value.

How the values were obtained:
[1] = tested on: ATH-8 cell line; assay: Protection of ATH8 cells against the cytopathic effect of HIV.; type: functional; details: Homo sapiens, read-out: ED50 (the source's name)
[2] = tested on: ATH-8 cell line; assay: Required dose to reduce viability of normal uninfected ATH8 cells.; type: functional; details: Homo sapiens, read-out: ID50 (the source's name)
[3] = tested on: MT4; assay: Protection was determined by evaluation of cluster morphology and reclustering properties in […] at 5 uM concentration; Range is 40-60; type: functional, Homo sapiens
[4] = tested on: MT4; assay: Protection was determined by evaluation of cluster morphology and reclustering properties in […] MT-4 cells at 0.2 uM concentration; Range is 10-40; type: functional, Homo sapiens
Procedure, shortened: (§1)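 MT4 cells infected with HIV (300 CCID50/well) were seeded at 2.5×10^5 cells/mL with compound at 125, 5, 0.2, 0.008 or 0.00032 µM and kept 5 days at 37 °C. Clusters were scored microscopically, dispersed by pipetting, and reclustering assessed after 4 h at 37 °C. Scoring: +++ >90% protection.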

[5] = tested on: MT4; assay: Protection was determined by evaluation of cluster morphology and reclustering properties in mock infected MT-4 cells at 125 uM concentration; type: functional, Homo sapiens; details: in the assay text read “HIV infected” for “mock infected”; procedure, shortened: as §1
[6] = tested on: MT4; assay: Toxicity was determined by evaluation of cluster morphology and reclustering properties in mock infected MT-4 cells at 0.2 uM concentration; type: cell-based; details: human, mt4, 0.2 µM
[7] = tested on: MT4; assay: Toxicity was determined by evaluation of cluster morphology and reclustering properties in mock infected MT-4 cells at 125 uM concentration; Range is 10-40; type: cell-based; details: human, mt4, 125 µM
Procedure, shortened: (§2)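 Mock-infected MT4 cells were seeded at 2.5×10^5 cells/mL with compound at 125–0.00032 µM and cultured 5 days at 37 °C. Cluster morphology was scored microscopically, then cells were dispersed by pipetting and reclustering read after 4 h. Scoring: ++ >90%, + 10–40%, − <10% toxicity.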

[8] = tested on: MT4; assay: Toxicity was determined by evaluation of cluster morphology and reclustering properties in mock infected MT-4 cells at 5 uM concentration; type: cell-based; details: human, mt4, 5 µM; procedure, shortened: as §2
[9] = tested on: MT4; assay: Protection was determined by evaluation of cluster morphology and reclustering properties in […] MT-4 cells at 125 uM concentration; Range is 40-60; type: functional, Homo sapiens
[10] = tested on: MT4; assay: Protection was determined by evaluation of cluster morphology and reclustering properties in […] MT-4 cells at 5 uM concentration.; type: functional, Homo sapiens; procedure, shortened: as §1
[11] = tested on: MT4; assay: Protection was determined by evaluation of cluster morphology and reclustering properties in […] MT-4 cells at 0.2 uM concentration; type: functional, Homo sapiens
[12] = Therapeutic index (Ratio = ID50/ED50).
[13] = tested on: MT4; assay: Protection was determined by evaluation of cluster morphology and reclustering properties in […] MT-4 cells at 5 uM concentration; Range is 10-40; type: functional, Homo sapiens; procedure, shortened: as §1
[14] = tested on: MT4; assay: Protection was determined by evaluation of cluster morphology and reclustering properties in […] at 0.008 uM concentration.; type: functional, Homo sapiens
[15] = tested on: MT4; assay: Toxicity was determined by evaluation of cluster morphology and reclustering properties in mock infected MT-4 cells at 125 uM concentration; type: cell-based; details: human, mt4, 125 µM
[16] = tested on: MT4; assay: Toxicity was determined by evaluation of cluster morphology and reclustering properties in mock infected MT-4 cells at 5 uM concentration; Range is 10-40; type: cell-based; details: human, mt4, 5 µM
[17] = tested on: MT4; assay: Toxicity was determined by evaluation of cluster morphology and reclustering properties in mock infected MT-4 cells at 0.00032 uM concentration; type: cell-based; details: human, mt4, 0.00032 µM; procedure, shortened: as §2
[18] = tested on: MT4; assay: Protection was determined by evaluation of cluster morphology and reclustering properties in […] MT-4 cells at 0.00032 uM concentration; Range is 10-40; type: functional, Homo sapiens; procedure, shortened: as §1
[19] = tested on: MT4; assay: Protection was determined by evaluation of cluster morphology and reclustering properties in […] at 0.008 uM concentration; Range is 40-60; type: functional, Homo sapiens; procedure, shortened: as §1
[20] = tested on: MT4; assay: Toxicity was determined by evaluation of cluster morphology and reclustering properties in mock infected MT-4 cells at 0.008 uM concentration; type: cell-based; details: human, mt4, 0.008 µM; procedure, shortened: as §2
[21] = tested on: MT4; assay: Protection was determined by evaluation of cluster morphology and reclustering properties in […] MT-4 cells at 0.008 uM concentration; Range is 10-40; type: functional, Homo sapiens; procedure, shortened: as §1
[22] = tested on: MT4; assay: Toxicity was determined by evaluation of cluster morphology and reclustering properties in mock infected MT-4 cells at 0.008 uM concentration; Range is 10-40; type: cell-based; details: human, mt4, 0.008 µM; procedure, shortened: as §2

Row | Structure (SMILES) | pEC50 [1] | pIC50 [2] | Toxicity [6] [%] | Toxicity [8] [%] | Protection [10] [%] | Protection [11] [%] | selectivity ratio [12] | Protection [14] [%] | Toxicity [15] [%] | further results
1 | Cc1cn([C@H]2C[C@H](N=[N+]=[N-])[C@@H](CO)O2)c(=O)nc1N | < 4.00 | < 4.00 | < 10 | < 10 | – | – | – | – | – | Protection [3]: 40%; Protection [4]: 10%; Protection [5]: >90%; Toxicity [7]: 10%
2 | NCC1C=CC(n2ccc(N)nc2=O)O1 (stereo unspecified) | 3.59 | < 3.30 | < 10 | < 10 | <10 | <10 | > 1.9 | – | – | Protection [9]: 40%; Toxicity [7]: 10%
3 | CO[C@H]1C[C@H](n2cc(C)c(=O)[nH]c2=O)O[C@@H]1CO | < 4.00 | 4.06 | < 10 | – | – | <10 | < 0.9 | <10 | > 90 | Protection [13]: 10%; Toxicity [16]: 10%
4 | Cc1cn([C@H]2CC[C@@H](CO)O2)c(=O)[nH]c1=O | 4.00 | < 2.70 | < 10 | < 10 | >90 | – | > 20 | <10 | < 10 | Protection [4]: 10%
5 | Cc1cn([C@H]2C[C@H](N=[N+]=[N-])[C@@H](CO)O2)c(=O)[nH]c1=O (stereo in doubt; 1a) [ZIDOVUDINE] | 5.62 | 4.35 | – | – | – | >90 | 19 | – | – | Toxicity [17]: < 10%; Protection [18]: 10%; Protection [19]: 40%; Toxicity [20]: < 10%; Toxicity ([15]; 125 µM): > 90%; Toxicity ([8]; 5 µM): > 90%
6 | Cc1cn([C@H]2C[C@H](F)[C@@H](CO)O2)c(=O)[nH]c1=O [ALOVUDINE] | 5.85 | 4.82 | > 90 | > 90 | – | – | 10 | – | > 90 | Toxicity [17]: < 10%; Protection [18]: 10%; Protection [21]: 10%; Toxicity [22]: 10%
7 | Nc1ccn([C@H]2C[C@H](O)[C@@H](CO)O2)c(=O)n1 [DOXECITINE] | < 4.00 | < 4.00 | < 10 | – | <10 | <10 | – | <10 | > 90 | Toxicity [16]: 10%
8 | Cc1cn([C@H]2C[C@H](O)[C@@H](CO)O2)c(=O)[nH]c1=O [DOXRIBTIMINE] | < 4.00 | < 4.00 | < 10 | < 10 | <10 | <10 | – | – | < 10 | Protection [9]: 40%
